Test results as given in ChEMBL document CHEMBL2203189, “Synthesis and pharmacology of 1-alkyl-3-(1-naphthoyl)indoles: steric and electronic effects of 4- and 8-halogenated naphthoyl substituents” (Bioorg Med Chem, 2012).
Calls of active or inactive are those of the source. The rule behind the calls is not given here.

Columns and labels:
Cannabinoid receptor 1 = Cannabinoid receptor 1 (Homo sapiens, UniProt P21554); assay: Displacement of [3H]CP55940 from human CB1 receptor expressed in HEK293 cells after 1 hr by liquid scintillation spectrophotometry; format: cell-based
Summary of the method: (§1)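 Membranes (50 µg) from HEK-293 cells stably expressing human CB1, cultured in DMEM/10% FBS. Incubated with 0.5 nM [3H]CP55,940 and test compound at 1 nM–10 µM in buffer with BSA (5 mg/mL), 1 h at 30 °C. Nonspecific binding defined with excess unlabelled CP55,940. Filtered through GF/B, then scintillation counting.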

Cannabinoid receptor 2 = Cannabinoid receptor 2 (Homo sapiens, UniProt P34972); assay: Displacement of [3H]CP55940 from human CB2 receptor expressed in CHO cells after 1 hr by liquid scintillation spectrophotometry; format: cell-based
Summary of the method: as §1, with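 “CHO” for “HEK-293”, “CB2,” for “CB1,”, “fetal calf serum.” for “FBS.”, “µM” for “µM in buffer”, “GF/B filtration,” for “Filtered through GF/B,”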

Homo sapiens = species on record: Homo sapiens; assay: Selectivity ratio of Ki for human CB1 receptor to Ki for human CB2 receptor
Mus musculus [1] = assay: Locomotor activity in Harlan ICR mouse assessed as inhibition of activity level at 6.9 umol/kg, iv from 5 to 15 mins by spontaneous locomotor activity test relative to vehicle treated control; format: functional
Summary of the method: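 Spontaneous activity in male ICR mice (18–25 g) after one iv tail-vein probe dose in 1:1:18 emulphor–ethanol–saline. Photocell beam interruptions (16 beams per chamber) recorded over 10 min, 5–15 min after dosing. Reported as % inhibition relative to the vehicle group. n = 6 per dose.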

Mus musculus [2] = assay: Antinociceptive activity in Harlan ICR mouse assessed as latency to heat-induced tail flicking at 6.9 umol/kg, iv at 20 mins relative to control; format: functional
Mus musculus [3] = assay: Hypothermic activity in Harlan ICR mouse assessed as change in rectal temperature at 6.9 umol/kg, iv at 30 mins; format: functional
Summary of the method: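 Male ICR mice, 18–25 g, dosed iv in the tail vein with a single probe dose in emulphor–ethanol–saline 1:1:18. Rectal thermistor probe inserted to 25 mm. Baseline read before injection and again at 30 min. Reported as the change from pre-injection temperature (Δ°C). n = 6 per dose.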

Mus musculus [4] = assay: Induction of catalepsy in Harlan ICR mouse at 6.9 umol/kg, iv at 40 mins measured for 5 mins by ring immobility test; format: functional
Summary of the method: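 Ring test on male ICR mice given one probe dose iv (tail vein; 1:1:18 emulphor–ethanol–saline). At 40 min each mouse is placed on a 5.5 cm ring 16 cm high and scored over 5 min by blinded observers. Up to 5 escapes allowed; data dropped if escapes occur before 2.5 min. Immobility index = time motionless/300 s × 100. n = 6 per dose.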

Mus musculus [5] = assay: Locomotor activity in Harlan ICR mouse assessed as inhibition of activity level at 68 umol/kg, iv from 5 to 15 mins by spontaneous locomotor activity test relative to vehicle treated control; format: functional
Summary of the method: (§2)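 Male ICR mice, n = 6 per dose, single probe dose iv in emulphor–ethanol–saline 1:1:18. Photocell beam interruptions recorded over 10 min, at 5–15 min after dosing. Result given as % inhibition relative to the vehicle group.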

Mus musculus [6] = assay: Antinociceptive activity in Harlan ICR mouse assessed as latency to heat-induced tail flicking at 68 umol/kg, iv at 20 mins relative to control; format: functional, organism-based
Mus musculus [7] = assay: Locomotor activity in Harlan ICR mouse assessed as inhibition of activity level at 80 umol/kg, iv from 5 to 15 mins by spontaneous locomotor activity test relative to vehicle treated control; format: functional; summary of the method: as §2
Mus musculus [8] = assay: Antinociceptive activity in Harlan ICR mouse assessed as latency to heat-induced tail flicking at 80 umol/kg, iv at 20 mins relative to control; format: functional
Mus musculus [9] = assay: Hypothermic activity in Harlan ICR mouse assessed as change in rectal temperature at 80 umol/kg, iv at 30 mins; format: functional
Summary of the method: (§3)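 Male ICR mice, n = 6 per dose. Single probe dose iv in emulphor–ethanol–saline 1:1:18. Rectal temperature taken with a thermistor probe at 25 mm depth before dosing and at 30 min. Result given as change from pre-injection value (°C).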

Mus musculus [10] = assay: Induction of catalepsy in Harlan ICR mouse at 80 umol/kg, iv at 40 mins measured for 5 mins by ring immobility test; format: functional
Summary of the method: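 Male ICR mice given a single iv probe dose in emulphor–ethanol–saline 1:1:18. At 40 min placed on a 5.5 cm ring raised 16 cm and observed for 5 min by blinded raters. Up to 5 escapes allowed; mice escaping before 2.5 min excluded. Immobility index = time motionless / 300 s × 100.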

Mus musculus [11] = assay: Locomotor activity in Harlan ICR mouse assessed as inhibition of activity level at 66 umol/kg, iv from 5 to 15 mins by spontaneous locomotor activity test relative to vehicle treated control; format: functional; summary of the method: as §2
Mus musculus [12] = assay: Antinociceptive activity in Harlan ICR mouse assessed as latency to heat-induced tail flicking at 66 umol/kg, iv at 20 mins relative to control; format: functional
Mus musculus [13] = assay: Hypothermic activity in Harlan ICR mouse assessed as change in rectal temperature at 66 umol/kg, iv at 30 mins; format: functional; summary of the method: as §3
Mus musculus [14] = assay: Locomotor activity in Harlan ICR mouse assessed as inhibition of activity level at 27 umol/kg, iv from 5 to 15 mins by spontaneous locomotor activity test relative to vehicle treated control; format: functional; summary of the method: as §2
Mus musculus [15] = assay: Antinociceptive activity in Harlan ICR mouse assessed as latency to heat-induced tail flicking at 27 umol/kg, iv at 20 mins relative to control; format: functional
Mus musculus [16] = assay: Hypothermic activity in Harlan ICR mouse assessed as change in rectal temperature at 27 umol/kg, iv at 30 mins; format: functional; summary of the method: as §3
Mus musculus [17] = assay: Locomotor activity in Harlan ICR mouse assessed as inhibition of activity level at 91 umol/kg, iv from 5 to 15 mins by spontaneous locomotor activity test relative to vehicle treated control; format: functional; summary of the method: as §2
Mus musculus [18] = assay: Hypothermic activity in Harlan ICR mouse assessed as change in rectal temperature at 91 umol/kg, iv at 30 mins; format: functional; summary of the method: as §3
Mus musculus [19] = assay: Induction of catalepsy in iv dosed Harlan ICR mouse at 40 mins measured for 5 mins by ring immobility test; format: functional
Mus musculus [20] = assay: Antinociceptive activity in Harlan ICR mouse assessed as latency to heat-induced tail flicking at 91 umol/kg, iv at 20 mins relative to control; format: functional
Mus musculus [21] = assay: Locomotor activity in Harlan ICR mouse assessed as inhibition of activity level at […], iv from 5 to 15 mins by spontaneous locomotor activity test relative to vehicle treated control; format: functional
Mus musculus [22] = assay: Antinociceptive activity in Harlan ICR mouse assessed as latency to heat-induced tail flicking at […], iv at 20 mins relative to control; format: functional
Mus musculus [23] = assay: Hypothermic activity in Harlan ICR mouse assessed as change in rectal temperature at […], iv at 30 mins; format: functional
Mus musculus [24] = assay: Induction of catalepsy in Harlan ICR mouse at […], iv at 40 mins measured for 5 mins by ring immobility test; format: functional

Chain of Cannabinoid receptor 2 (P34972 whole entry): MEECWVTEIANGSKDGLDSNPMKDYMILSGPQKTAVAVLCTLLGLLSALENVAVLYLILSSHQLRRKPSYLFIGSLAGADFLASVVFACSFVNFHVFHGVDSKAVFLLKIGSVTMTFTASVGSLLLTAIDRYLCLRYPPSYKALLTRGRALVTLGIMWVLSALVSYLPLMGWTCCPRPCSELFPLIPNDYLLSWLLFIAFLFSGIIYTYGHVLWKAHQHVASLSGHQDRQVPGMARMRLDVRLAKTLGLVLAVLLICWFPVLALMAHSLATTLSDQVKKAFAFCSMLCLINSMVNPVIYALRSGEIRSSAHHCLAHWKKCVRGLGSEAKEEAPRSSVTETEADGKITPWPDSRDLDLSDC
Chain of Cannabinoid receptor 1 (P21554 whole entry): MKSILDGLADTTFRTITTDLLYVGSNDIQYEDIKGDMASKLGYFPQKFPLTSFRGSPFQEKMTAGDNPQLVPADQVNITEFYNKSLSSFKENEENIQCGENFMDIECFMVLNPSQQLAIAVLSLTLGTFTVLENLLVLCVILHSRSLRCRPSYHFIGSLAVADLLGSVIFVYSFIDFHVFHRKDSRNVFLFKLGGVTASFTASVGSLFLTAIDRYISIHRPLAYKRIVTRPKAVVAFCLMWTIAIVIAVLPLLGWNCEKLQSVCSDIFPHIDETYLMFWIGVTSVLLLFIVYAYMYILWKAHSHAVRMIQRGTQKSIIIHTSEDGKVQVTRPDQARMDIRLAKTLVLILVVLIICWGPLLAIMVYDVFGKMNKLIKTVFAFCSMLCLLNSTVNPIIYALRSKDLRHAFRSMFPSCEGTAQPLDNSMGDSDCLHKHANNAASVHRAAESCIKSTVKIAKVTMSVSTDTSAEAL

`CCCCCn1c(C)c(C(=O)c2cccc3cccc(Br)c23)c2ccccc21` gave a Ki (Cannabinoid receptor 1) of 54 nM, a Ki (Cannabinoid receptor 2) of 10 nM and a Ratio Ki (Homo sapiens) of 5.5. For the same compound, the inhibition in vivo at 6.9 µmol/kg (Mus musculus [1]) was 79%, the Activity (Mus musculus [2]) was 100% and the Activity (Mus musculus [3]) was -3.7%. It also gave an Activity (Mus musculus [4]) of 53%.
`CCCn1cc(C(=O)c2cccc3cccc(I)c23)c2ccccc21` showed a Ki (Cannabinoid receptor 1) of 2960 nM, a Ki (Cannabinoid receptor 2) of 152 nM and a Ratio Ki (Homo sapiens) of 19. The inhibition in vivo at 68 µmol/kg (Mus musculus [5]) was -25% and the Activity (Mus musculus [6]) was “inactive”.
With `CCCCCn1cc(C(=O)c2cccc3cccc(Cl)c23)c2ccccc21` the Ki (Cannabinoid receptor 1) was 23 nM, the Ki (Cannabinoid receptor 2) was 10 nM and the Ratio Ki (Homo sapiens) was 2.3. For the same compound, the inhibition in vivo at 80 µmol/kg (Mus musculus [7]) was 94%, the Activity (Mus musculus [8]) was 100% and the Activity (Mus musculus [9]) was -6.9%. For the same compound, the Activity (Mus musculus [10]) was 92%.
Work on `CCCn1c(C)c(C(=O)c2ccc(I)c3ccccc23)c2ccccc21` yielded a Ki (Cannabinoid receptor 1) of 501 nM, a Ki (Cannabinoid receptor 2) of 20 nM and a Ratio Ki (Homo sapiens) of 25. For the same compound, the inhibition in vivo at 66 µmol/kg (Mus musculus [11]) was 74%, the Activity (Mus musculus [12]) was 60% and the Activity (Mus musculus [13]) was -3%.
`CCCCCn1cc(C(=O)c2ccc(Cl)c3ccccc23)c2ccccc21` was tested, and the Ki (Cannabinoid receptor 1) was 2.3 nM, the Ki (Cannabinoid receptor 2) was 2.8 nM and the Ratio Ki (Homo sapiens) was 0.8. It also gave an inhibition in vivo at 27 µmol/kg (Mus musculus [14]) of 82%, an Activity (Mus musculus [15]) of 90% and an Activity (Mus musculus [16]) of -4.9%.
For `CCCn1cc(C(=O)c2ccc(F)c3ccccc23)c2ccccc21`, the Ki (Cannabinoid receptor 1) was 240 nM, the Ki (Cannabinoid receptor 2) was 33 nM and the Ratio Ki (Homo sapiens) was 7. For the same compound, the inhibition in vivo at 91 µmol/kg (Mus musculus [17]) was 67%, the Activity (Mus musculus [18]) was -3.3% and the Activity (Mus musculus [19]) was “inactive”. The Activity (Mus musculus [20]) was 59%.
In the case of `CCCn1cc(C(=O)c2ccc(I)c3ccccc23)c2ccccc21`, the Ki (Cannabinoid receptor 1) is reported as 140 nM, the Ki (Cannabinoid receptor 2) is reported as 6.6 nM and the Ratio Ki (Homo sapiens) is reported as 21. The inhibition in vivo at […] (Mus musculus [21]) was 10%, the Activity (Mus musculus [22]) was 26% and the Activity (Mus musculus [23]) was -1.7%. It also gave an Activity (Mus musculus [24]) of 2%.
